{"source": "ChEMBL document CHEMBL4425103", "about": "“Diving into the Water: Inducible Binding Conformations for BRD4, TAF1(2), BRD9, and CECR2 Bromodomains” (J Med Chem, 2016)", "key": {"[1]": {"system": "T1, Chromatin remodeling regulator CECR2 (Homo sapiens), Q9BXF3 [M506I]", "T1 sequence (whole entry)": "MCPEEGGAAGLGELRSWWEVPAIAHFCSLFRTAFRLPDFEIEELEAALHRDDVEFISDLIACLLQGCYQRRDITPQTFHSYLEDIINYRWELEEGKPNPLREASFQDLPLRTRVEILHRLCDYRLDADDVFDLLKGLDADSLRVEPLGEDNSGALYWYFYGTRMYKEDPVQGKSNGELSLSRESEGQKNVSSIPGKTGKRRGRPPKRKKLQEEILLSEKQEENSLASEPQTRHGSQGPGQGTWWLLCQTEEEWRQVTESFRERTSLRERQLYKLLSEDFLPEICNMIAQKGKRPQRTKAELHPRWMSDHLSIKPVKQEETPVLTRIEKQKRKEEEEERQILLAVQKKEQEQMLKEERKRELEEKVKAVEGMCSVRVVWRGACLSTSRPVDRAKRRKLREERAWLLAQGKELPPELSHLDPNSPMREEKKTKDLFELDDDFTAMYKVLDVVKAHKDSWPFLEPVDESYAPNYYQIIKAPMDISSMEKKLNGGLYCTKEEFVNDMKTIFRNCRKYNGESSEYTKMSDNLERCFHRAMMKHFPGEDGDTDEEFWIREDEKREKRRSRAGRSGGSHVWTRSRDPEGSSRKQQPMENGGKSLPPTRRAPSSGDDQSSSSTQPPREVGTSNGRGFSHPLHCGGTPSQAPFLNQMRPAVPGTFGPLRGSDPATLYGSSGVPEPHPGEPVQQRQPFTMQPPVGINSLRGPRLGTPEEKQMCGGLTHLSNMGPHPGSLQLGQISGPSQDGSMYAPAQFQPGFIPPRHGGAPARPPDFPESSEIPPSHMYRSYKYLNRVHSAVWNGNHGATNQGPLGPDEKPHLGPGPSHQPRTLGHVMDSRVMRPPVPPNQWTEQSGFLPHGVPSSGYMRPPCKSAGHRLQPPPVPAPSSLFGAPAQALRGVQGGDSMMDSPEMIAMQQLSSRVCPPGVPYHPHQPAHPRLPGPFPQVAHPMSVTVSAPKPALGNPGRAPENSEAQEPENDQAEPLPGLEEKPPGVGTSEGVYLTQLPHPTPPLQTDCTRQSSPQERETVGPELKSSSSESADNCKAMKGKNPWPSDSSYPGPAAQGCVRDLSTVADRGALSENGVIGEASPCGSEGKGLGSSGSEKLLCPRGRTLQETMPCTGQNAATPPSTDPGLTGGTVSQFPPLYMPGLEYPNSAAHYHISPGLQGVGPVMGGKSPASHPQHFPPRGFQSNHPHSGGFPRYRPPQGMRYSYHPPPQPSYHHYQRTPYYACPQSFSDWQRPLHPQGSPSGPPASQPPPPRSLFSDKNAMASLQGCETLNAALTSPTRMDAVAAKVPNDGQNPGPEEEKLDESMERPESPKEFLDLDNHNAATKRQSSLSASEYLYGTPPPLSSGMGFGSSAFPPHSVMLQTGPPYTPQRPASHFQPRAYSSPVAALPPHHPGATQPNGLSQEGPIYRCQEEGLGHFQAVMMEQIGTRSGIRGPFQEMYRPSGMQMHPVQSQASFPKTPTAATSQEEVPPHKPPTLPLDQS", "experiment": "Binding affinity to CECR2 M506I mutant (unknown origin) assessed as change in melting temperature at 10 uM by SYPRO red dye based differential scanning fluorimetry", "method_in_brief": "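Differential scanning fluorimetry: aggregate removed by centrifugation, then bromodomain at 4 µM final with 10X SYPRO Red, 10 µM compound and 0.2% DMSO in 20 mM HEPES pH 7.7, 100 mM NaCl. Heated 25 to 95 °C, fluorescence read at 1 °C steps. Apparent Tm taken from melt curves; mean of at least five wells for CECR2.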"}, "[2]": {"biological_target": "Histone acetyltransferase p300 (Homo sapiens, UniProt Q09472)", "sequence (Q09472 whole entry)": "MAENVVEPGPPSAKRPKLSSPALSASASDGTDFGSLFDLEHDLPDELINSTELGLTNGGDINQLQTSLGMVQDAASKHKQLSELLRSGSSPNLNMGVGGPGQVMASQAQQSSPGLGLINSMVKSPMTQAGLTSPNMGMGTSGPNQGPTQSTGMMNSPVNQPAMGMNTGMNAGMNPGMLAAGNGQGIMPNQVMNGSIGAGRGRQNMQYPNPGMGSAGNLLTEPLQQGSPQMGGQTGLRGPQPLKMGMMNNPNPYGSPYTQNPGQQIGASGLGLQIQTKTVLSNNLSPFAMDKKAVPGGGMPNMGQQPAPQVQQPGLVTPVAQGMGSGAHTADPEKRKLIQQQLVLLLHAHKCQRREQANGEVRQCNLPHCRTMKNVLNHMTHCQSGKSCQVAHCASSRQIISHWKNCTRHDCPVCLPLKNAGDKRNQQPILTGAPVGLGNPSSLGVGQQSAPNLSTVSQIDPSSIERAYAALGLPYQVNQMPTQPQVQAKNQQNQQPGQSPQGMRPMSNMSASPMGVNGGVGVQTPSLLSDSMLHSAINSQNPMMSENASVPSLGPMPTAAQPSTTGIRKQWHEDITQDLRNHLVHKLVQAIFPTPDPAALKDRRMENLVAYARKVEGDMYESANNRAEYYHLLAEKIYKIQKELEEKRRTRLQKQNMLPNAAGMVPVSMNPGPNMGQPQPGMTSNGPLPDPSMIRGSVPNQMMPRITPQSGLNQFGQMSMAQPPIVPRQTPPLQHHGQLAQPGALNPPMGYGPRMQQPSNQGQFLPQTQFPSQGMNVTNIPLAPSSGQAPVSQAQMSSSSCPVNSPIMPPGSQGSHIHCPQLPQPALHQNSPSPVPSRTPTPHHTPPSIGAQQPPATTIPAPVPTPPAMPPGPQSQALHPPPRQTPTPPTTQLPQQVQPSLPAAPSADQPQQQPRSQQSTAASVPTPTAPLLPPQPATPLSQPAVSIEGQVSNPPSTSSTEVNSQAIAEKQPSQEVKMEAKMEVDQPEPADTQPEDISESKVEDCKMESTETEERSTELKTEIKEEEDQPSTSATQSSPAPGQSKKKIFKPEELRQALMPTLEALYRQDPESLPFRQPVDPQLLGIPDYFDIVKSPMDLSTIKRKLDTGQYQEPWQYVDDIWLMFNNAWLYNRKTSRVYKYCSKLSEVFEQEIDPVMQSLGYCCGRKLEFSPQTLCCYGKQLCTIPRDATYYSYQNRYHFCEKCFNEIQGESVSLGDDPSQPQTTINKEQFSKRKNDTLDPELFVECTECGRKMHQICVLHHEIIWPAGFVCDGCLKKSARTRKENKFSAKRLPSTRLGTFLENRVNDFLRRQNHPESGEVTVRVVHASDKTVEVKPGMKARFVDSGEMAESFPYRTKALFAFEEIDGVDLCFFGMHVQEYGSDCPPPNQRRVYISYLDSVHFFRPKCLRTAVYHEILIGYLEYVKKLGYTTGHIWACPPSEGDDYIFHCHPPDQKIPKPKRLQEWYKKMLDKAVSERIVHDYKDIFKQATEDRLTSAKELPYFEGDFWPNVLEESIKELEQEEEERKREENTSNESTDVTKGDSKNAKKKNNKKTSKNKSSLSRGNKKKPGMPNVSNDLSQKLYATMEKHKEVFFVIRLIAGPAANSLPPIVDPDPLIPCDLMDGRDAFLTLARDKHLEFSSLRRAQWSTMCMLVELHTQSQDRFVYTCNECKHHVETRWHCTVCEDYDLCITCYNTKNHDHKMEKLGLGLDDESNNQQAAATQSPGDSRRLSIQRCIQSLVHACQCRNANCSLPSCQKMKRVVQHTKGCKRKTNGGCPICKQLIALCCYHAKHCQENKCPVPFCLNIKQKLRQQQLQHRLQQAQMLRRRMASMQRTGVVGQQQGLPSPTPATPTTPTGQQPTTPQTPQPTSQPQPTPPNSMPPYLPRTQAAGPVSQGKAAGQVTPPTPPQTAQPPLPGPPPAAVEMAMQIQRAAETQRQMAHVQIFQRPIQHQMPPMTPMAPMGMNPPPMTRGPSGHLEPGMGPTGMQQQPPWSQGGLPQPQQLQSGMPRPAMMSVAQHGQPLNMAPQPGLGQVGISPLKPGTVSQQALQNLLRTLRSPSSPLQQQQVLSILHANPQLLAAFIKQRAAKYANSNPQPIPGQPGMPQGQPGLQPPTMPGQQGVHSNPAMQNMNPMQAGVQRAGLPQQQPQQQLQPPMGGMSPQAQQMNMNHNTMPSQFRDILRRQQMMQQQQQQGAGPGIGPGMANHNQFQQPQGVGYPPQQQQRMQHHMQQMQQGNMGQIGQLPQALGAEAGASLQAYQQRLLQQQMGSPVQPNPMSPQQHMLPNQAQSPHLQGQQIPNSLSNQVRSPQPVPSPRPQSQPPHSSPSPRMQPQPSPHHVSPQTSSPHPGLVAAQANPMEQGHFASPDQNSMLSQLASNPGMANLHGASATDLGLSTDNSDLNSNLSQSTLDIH", "experiment": "Binding affinity to human partial length EP300 expressed in bacterial expression system by BROMOscan assay"}, "Peregrin": {"biological_target": "T2, Peregrin (Homo sapiens, UniProt P55201)", "T2 sequence (P55201 whole entry)": "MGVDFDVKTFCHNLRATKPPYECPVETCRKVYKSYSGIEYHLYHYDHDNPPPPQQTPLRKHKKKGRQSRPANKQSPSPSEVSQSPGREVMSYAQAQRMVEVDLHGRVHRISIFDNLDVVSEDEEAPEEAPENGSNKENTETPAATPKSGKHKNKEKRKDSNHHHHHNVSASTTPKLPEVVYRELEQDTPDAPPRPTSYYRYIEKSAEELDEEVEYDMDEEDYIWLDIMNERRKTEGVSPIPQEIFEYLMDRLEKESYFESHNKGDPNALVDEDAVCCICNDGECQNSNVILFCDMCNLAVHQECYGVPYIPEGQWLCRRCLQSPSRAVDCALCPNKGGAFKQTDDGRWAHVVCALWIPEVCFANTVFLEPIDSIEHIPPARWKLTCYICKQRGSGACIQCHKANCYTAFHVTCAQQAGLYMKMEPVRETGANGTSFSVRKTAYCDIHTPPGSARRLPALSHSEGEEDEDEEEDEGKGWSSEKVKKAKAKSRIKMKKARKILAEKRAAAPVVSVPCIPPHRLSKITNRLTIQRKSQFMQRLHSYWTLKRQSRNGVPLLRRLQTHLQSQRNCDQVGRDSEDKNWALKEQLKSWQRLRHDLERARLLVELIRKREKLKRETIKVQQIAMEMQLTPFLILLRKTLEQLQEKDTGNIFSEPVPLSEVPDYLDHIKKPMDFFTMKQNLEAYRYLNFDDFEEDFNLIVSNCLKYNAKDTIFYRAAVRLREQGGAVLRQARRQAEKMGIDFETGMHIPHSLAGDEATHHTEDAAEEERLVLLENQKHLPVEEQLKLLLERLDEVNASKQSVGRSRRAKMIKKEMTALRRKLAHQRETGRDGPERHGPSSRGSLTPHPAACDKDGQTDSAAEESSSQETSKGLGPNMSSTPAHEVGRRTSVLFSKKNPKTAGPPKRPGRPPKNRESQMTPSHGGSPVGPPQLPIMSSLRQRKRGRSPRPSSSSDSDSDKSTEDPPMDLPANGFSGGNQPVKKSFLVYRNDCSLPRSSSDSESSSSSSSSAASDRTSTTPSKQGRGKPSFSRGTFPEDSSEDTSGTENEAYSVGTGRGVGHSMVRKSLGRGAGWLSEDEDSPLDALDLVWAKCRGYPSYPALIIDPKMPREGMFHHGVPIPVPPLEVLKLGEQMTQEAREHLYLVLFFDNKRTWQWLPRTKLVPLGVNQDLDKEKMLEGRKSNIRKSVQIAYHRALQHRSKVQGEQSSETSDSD", "experiment": "Displacement of biotinylated JQ1 analog from recombinant His-tagged BRPF1 (unknown origin) incubated for 10 mins by TR-FRET assay", "method_in_brief": "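Bromodomain, then biotinylated ligand, each added with 10 min incubation. Anti-His europium (0.2 nM) plus streptavidin-APC followed for 40 min. 10-point titrations in duplicate, at least 2 independent runs.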"}, "[3]": {"biological_target": "Transcription initiation factor TFIID subunit 1 (Homo sapiens, UniProt P21675)", "sequence (P21675 whole entry, canonical isoform)": "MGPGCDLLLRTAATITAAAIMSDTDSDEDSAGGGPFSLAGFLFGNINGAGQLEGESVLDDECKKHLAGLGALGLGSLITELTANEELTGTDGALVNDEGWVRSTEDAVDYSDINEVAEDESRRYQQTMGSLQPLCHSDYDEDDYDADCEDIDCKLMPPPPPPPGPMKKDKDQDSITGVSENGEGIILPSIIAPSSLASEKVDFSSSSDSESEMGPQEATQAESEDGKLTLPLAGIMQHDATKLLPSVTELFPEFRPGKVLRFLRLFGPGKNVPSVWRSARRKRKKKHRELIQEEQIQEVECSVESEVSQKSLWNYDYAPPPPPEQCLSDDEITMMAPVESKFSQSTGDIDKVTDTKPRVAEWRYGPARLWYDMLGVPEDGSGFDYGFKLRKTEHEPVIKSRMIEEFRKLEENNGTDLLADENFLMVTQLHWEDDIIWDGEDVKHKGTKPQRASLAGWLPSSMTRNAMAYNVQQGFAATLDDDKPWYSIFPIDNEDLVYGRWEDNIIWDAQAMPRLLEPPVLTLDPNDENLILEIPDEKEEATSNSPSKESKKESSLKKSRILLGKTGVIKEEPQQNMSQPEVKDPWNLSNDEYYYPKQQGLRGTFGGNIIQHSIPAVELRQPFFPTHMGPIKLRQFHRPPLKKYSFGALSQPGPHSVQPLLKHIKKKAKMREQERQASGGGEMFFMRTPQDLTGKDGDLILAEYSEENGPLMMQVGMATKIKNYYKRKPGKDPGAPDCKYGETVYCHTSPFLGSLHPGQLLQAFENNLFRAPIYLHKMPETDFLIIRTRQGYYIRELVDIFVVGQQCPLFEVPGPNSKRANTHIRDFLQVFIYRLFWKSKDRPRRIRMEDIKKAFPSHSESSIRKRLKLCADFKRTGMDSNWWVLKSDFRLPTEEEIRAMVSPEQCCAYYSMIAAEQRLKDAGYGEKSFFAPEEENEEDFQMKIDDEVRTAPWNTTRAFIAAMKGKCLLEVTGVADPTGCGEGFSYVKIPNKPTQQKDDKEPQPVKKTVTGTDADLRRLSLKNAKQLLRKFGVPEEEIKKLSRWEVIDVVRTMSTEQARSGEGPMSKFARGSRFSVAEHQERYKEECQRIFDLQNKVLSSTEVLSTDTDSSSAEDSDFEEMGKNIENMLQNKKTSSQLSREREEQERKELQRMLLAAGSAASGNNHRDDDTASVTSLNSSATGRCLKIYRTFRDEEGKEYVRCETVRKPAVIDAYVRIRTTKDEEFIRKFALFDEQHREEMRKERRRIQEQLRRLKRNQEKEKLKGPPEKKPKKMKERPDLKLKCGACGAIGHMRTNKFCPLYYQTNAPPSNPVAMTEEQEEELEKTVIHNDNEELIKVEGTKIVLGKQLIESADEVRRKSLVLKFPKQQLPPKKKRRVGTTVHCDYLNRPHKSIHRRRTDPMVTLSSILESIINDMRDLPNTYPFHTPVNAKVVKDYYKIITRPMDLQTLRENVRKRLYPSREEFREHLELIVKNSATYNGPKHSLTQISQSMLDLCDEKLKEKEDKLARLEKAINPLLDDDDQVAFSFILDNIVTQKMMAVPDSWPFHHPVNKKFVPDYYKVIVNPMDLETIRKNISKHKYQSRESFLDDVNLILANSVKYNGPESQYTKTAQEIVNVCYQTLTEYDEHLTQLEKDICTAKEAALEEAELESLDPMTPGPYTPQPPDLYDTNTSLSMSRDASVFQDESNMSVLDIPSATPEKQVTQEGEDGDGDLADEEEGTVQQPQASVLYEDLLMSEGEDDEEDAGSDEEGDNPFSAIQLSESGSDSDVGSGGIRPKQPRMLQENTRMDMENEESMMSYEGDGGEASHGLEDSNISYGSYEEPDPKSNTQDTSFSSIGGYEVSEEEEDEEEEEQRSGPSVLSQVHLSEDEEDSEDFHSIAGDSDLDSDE", "experiment": "Inhibition of recombinant His-tagged TAF1 isoform-1 (unknown origin) using biotinylated ligand incubated for 10 mins by TR-FRET assay"}}, "data": [{"smiles": "CN(C)C(=O)c1cccc(-c2cn(C)c(=O)c3[nH]ccc23)c1", "values": [{"measurement": "ΔTm", "setting": "[1]", "value": 3, "unit": "°C"}, {"measurement": "Kd", "setting": "[2]", "value": 0.27, "unit": "µM"}, {"measurement": "IC50", "setting": "Peregrin", "value": 1.5, "unit": "µM"}]}, {"smiles": "C=CCn1cc(-c2cccc(C(=O)N(C)C)c2)c2cc[nH]c2c1=O", "values": [{"measurement": "ΔTm", "setting": "[1]", "value": 2, "unit": "°C"}, {"measurement": "IC50", "setting": "[3]", "value": "> 20", "unit": "µM"}, {"measurement": "IC50", "setting": "Peregrin", "value": "> 20", "unit": "µM"}]}]}
